Type in all cases: functional, cell-based
One experiment concerns MCF7. Put plainly: Antiproliferative activity against human MCF7 cells after 72 hrs by MTT assay. As to conditions: MCF7, 72 h. In a few lines:
(§1)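 Six human breast carcinoma lines of differing molecular and phenotypic character were each exposed to a range of concentrations for 72 h. Proliferation was read by MTT. Results are given as mean percent viability, with IC₅₀ ± SEM calculated per cell line.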
For orientation: Tetrazolium dyes change colour on reduction, which living cells bring about.

Another experiment relates to MDA-MB-468. The experiment is described as follows: Antiproliferative activity against human MDA-MB-468 cells after 72 hrs by MTT assay. The note with it: MDA-MB-468, 72 h. In short, it runs like this:
as §1

In a further experiment the test system is MDA-MB-231. The experiment is described as follows: Antiproliferative activity against human MDA-MB-231 cells after 72 hrs by MTT assay. As to conditions: MDA-MB-231, 72 h. In short, it runs like this:
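MDA-MB-231 triple-negative breast cancer cells were exposed to a range of concentrations for 72 h. Proliferation was read by MTT. Results are given as mean percent viability versus concentration, with IC₅₀ ± SEM calculated from the curve.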

Another experiment concerns T47D. Put plainly: Antiproliferative activity against human T47D cells after 72 hrs by MTT assay. In a few lines:
as §1

The test system of another experiment is BT-474. Put plainly: Antiproliferative activity against human BT474 cells after 72 hrs by MTT assay. As to conditions: BT-474, 72 h. In a few lines: as §1
The next experiment concerns SK-BR-3. Put plainly: Antiproliferative activity against human SKBR3 cells after 72 hrs by MTT assay. As to conditions: SK-BR-3, 72 h. In a few lines:
as §1

The term IC50 denotes the concentration needed to halve the response being measured. The low end stands for greater potency, the high end for weaker potency. Take `C[C@@H]1CC[C@@]2(OC1)O[C@H]1C[C@H]3[C@@H]4CC[C@H]5C[C@@H](OC(=O)c6ccccc6)CC[C@]5(C)[C@H]4CC(=O)[C@]3(C)[C@H]1[C@@H]2C`: the IC50 in the experiment on MCF7 amounted to 30.3 µM; in the experiment on MDA-MB-468 it was 34.2 µM; in the experiment on MDA-MB-231 it was 29.1 µM; in the experiment with T47D, 37.8 µM; with BT-474, 36.3 µM; in the experiment with SK-BR-3, 33.4 µM.
With `COc1ccc(NC(=S)N/N=C2\C[C@H]3[C@@H](CC[C@H]4C[C@@H](O)CC[C@@]43C)[C@@H]3C[C@@H]4O[C@]5(CC[C@@H](C)CO5)[C@@H](C)[C@@H]4[C@@]23C)cc1`, the IC50 with MCF7 was 10.1 µM; in the experiment with MDA-MB-468 it was 11.2 µM; in the experiment on MDA-MB-231 it was 9.5 µM; in the experiment with T47D, 14.2 µM; in the experiment on BT-474 it was 10.9 µM; in the experiment on SK-BR-3, 11.5 µM.
`C[C@@H]1CC[C@@]2(OC1)O[C@H]1C[C@H]3[C@@H]4CC[C@H]5C[C@@H](O)CC[C@]5(C)[C@H]4C/C(=N\NC(=S)Nc4ccc5c(c4)OCO5)[C@]3(C)[C@H]1[C@@H]2C`: the IC50 in the experiment on MCF7 amounted to 5.3 µM; in the experiment on MDA-MB-468, 5.9 µM; in the experiment on MDA-MB-231, 5.5 µM; in the experiment on T47D, 7.8 µM; with BT-474, 7.5 µM; in the experiment on SK-BR-3 it was 6.2 µM.
With `C[C@@H]1CC[C@@]2(OC1)O[C@H]1C[C@H]3[C@@H]4CC[C@H]5C[C@@H](O)CC[C@]5(C)[C@H]4C/C(=N\NC(=O)Nc4cccc(C(F)(F)F)c4)[C@]3(C)[C@H]1[C@@H]2C`, the IC50 worked out at 13.8 µM with MCF7; 15.3 µM with MDA-MB-468; 14 µM with MDA-MB-231; 20.9 µM in the experiment with T47D; 19.2 µM in the experiment with BT-474; 15.7 µM in the experiment on SK-BR-3.
Turning to `Cc1ccc(NC(=S)N/N=C2\C[C@H]3[C@@H](CC[C@H]4C[C@@H](O)CC[C@@]43C)[C@@H]3C[C@@H]4O[C@]5(CC[C@@H](C)CO5)[C@@H](C)[C@@H]4[C@@]23C)c(C)c1`, the IC50 with MCF7 is 3 µM; with MDA-MB-468, 3.8 µM; in the experiment on MDA-MB-231, 2.7 µM; with T47D, 5.2 µM; in the experiment with BT-474 it was 3.7 µM; in the experiment on SK-BR-3 it was 4.2 µM.
On to `C[C@@H]1CC[C@@]2(OC1)O[C@H]1C[C@H]3[C@@H]4CC[C@H]5C[C@@H](O)CC[C@]5(C)[C@H]4C/C(=N\NC(=S)Nc4ccc([N+](=O)[O-])cc4)[C@]3(C)[C@H]1[C@@H]2C`, for which the concentration for half-maximal inhibition (IC50) with MCF7 turned out to be 7.5 µM; in the experiment on MDA-MB-468, 8 µM; in the experiment on MDA-MB-231, 7.3 µM; in the experiment with T47D, 11.5 µM; with BT-474 it was 10.3 µM; in the experiment with SK-BR-3, 7.9 µM.
Turning to `C[C@@H]1CC[C@@]2(OC1)O[C@H]1C[C@H]3[C@@H]4CC[C@H]5C[C@@H](OC(=O)c6cccc(C(F)(F)F)c6)CC[C@]5(C)[C@H]4CC(=O)[C@]3(C)[C@H]1[C@@H]2C`, the half-inhibitory concentration (IC50) in the experiment on MCF7, with MDA-MB-468, in the experiment on MDA-MB-231, in the experiment with T47D, with BT-474 and with SK-BR-3 was greater than 40 µM in each case.
For the molecule `C[C@@H]1CC[C@@]2(OC1)O[C@H]1C[C@H]3[C@@H]4CC[C@H]5C[C@@H](O)CC[C@]5(C)[C@H]4C/C(=N\NC(=S)Nc4ccc(C(F)(F)F)cc4)[C@]3(C)[C@H]1[C@@H]2C`, the half-maximal inhibitory concentration (IC50) in the experiment on MCF7 was found to be 3.7 µM; with MDA-MB-468 it was 3.9 µM; with MDA-MB-231, 3.2 µM; with T47D it was 3.8 µM; with BT-474, 4.4 µM; in the experiment with SK-BR-3, 4 µM.
On to `C[C@@H]1CC[C@@]2(OC1)O[C@H]1C[C@H]3[C@@H]4CC[C@H]5C[C@@H](OC(=O)c6ccc(F)cc6)CC[C@]5(C)[C@H]4CC(=O)[C@]3(C)[C@H]1[C@@H]2C`, for which the IC50 in the experiment with MCF7 came to 28 µM; in the experiment with MDA-MB-468, 33.4 µM; with MDA-MB-231, 27 µM; in the experiment on T47D, 29 µM; in the experiment with BT-474 it was 30 µM; with SK-BR-3, 36 µM.
Take `C[C@@H]1CC[C@@]2(OC1)O[C@H]1C[C@H]3[C@@H]4CC[C@H]5C[C@@H](O)CC[C@]5(C)[C@H]4C/C(=N\NC(=S)Nc4ccc(Oc5ccccc5)cc4)[C@]3(C)[C@H]1[C@@H]2C`: the concentration for half-maximal inhibition (IC50) with MCF7 is 27 µM; with MDA-MB-468, 30.8 µM; in the experiment on MDA-MB-231 it was 28.1 µM; in the experiment with T47D it was greater than 40 µM; with BT-474 it was 31.2 µM; in the experiment with SK-BR-3, 29 µM.
For `C[C@@H]1CC[C@@]2(OC1)O[C@H]1C[C@H]3[C@@H]4CC[C@H]5C[C@@H](O)CC[C@]5(C)[C@H]4C/C(=N\NC(=S)Nc4ccccc4Cl)[C@]3(C)[C@H]1[C@@H]2C`, the half-inhibitory concentration (IC50) with MCF7 was 5.9 µM; in the experiment on MDA-MB-468, 6.2 µM; with MDA-MB-231 it was 5.5 µM; in the experiment on T47D it was 7 µM; in the experiment with BT-474 it was 6.5 µM; with SK-BR-3, 5.7 µM.
Take `CCc1ccccc1NC(=S)N/N=C1\C[C@H]2[C@@H](CC[C@H]3C[C@@H](O)CC[C@@]32C)[C@@H]2C[C@@H]3O[C@]4(CC[C@@H](C)CO4)[C@@H](C)[C@@H]3[C@@]12C`: the IC50 is 5 µM in the experiment on MCF7; 5.8 µM with MDA-MB-468; 3.8 µM in the experiment with MDA-MB-231; 8.8 µM with T47D; 8.3 µM in the experiment on BT-474; 4.7 µM in the experiment on SK-BR-3.
For the molecule `C[C@@H]1CC[C@@]2(OC1)O[C@H]1C[C@H]3[C@@H]4CC[C@H]5C[C@@H](O)CC[C@]5(C)[C@H]4C/C(=N\NC(=O)Nc4ccccc4)[C@]3(C)[C@H]1[C@@H]2C`, the concentration for half-maximal inhibition (IC50) with MCF7 was found to be 10.4 µM; in the experiment with MDA-MB-468 it was 11.9 µM; in the experiment on MDA-MB-231 it was 9.2 µM; in the experiment with T47D, 13.5 µM; in the experiment on BT-474, 11.9 µM; with SK-BR-3, 12 µM.
As to `Cc1cccc(C)c1NC(=S)N/N=C1\C[C@H]2[C@@H](CC[C@H]3C[C@@H](O)CC[C@@]32C)[C@@H]2C[C@@H]3O[C@]4(CC[C@@H](C)CO4)[C@@H](C)[C@@H]3[C@@]12C`, the IC50 with MCF7 came to 2.5 µM; with MDA-MB-468 it was 2.8 µM; with MDA-MB-231 it was 2.3 µM; in the experiment on T47D, 4.2 µM; in the experiment on BT-474, 3.2 µM; in the experiment with SK-BR-3 it was 2.9 µM.
Consider `C[C@@H]1CC[C@@]2(OC1)O[C@H]1C[C@H]3[C@@H]4CC[C@H]5C[C@@H](OC(=O)c6ccc([N+](=O)[O-])cc6)CC[C@]5(C)[C@H]4CC(=O)[C@]3(C)[C@H]1[C@@H]2C`, for which the IC50 is 32.4 µM in the experiment with MCF7; greater than 40 µM with MDA-MB-468; 25.3 µM in the experiment with MDA-MB-231; greater than 40 µM in the experiment on T47D; greater than 40 µM with BT-474; 34.9 µM in the experiment on SK-BR-3.
With `C[C@@H]1CC[C@@]2(OC1)O[C@H]1C[C@H]3[C@@H]4CC[C@H]5C[C@@H](O)CC[C@]5(C)[C@H]4C/C(=N\NC(=S)Nc4cc(C(F)(F)F)cc(C(F)(F)F)c4)[C@]3(C)[C@H]1[C@@H]2C`, the 50% inhibitory concentration (IC50) in the experiment on MCF7 was 8 µM; in the experiment with MDA-MB-468, 8.2 µM; in the experiment with MDA-MB-231, 7.3 µM; in the experiment with T47D, 11 µM; with BT-474, 10.8 µM; in the experiment on SK-BR-3 it was 8.6 µM.
For `Cc1ccc(NC(=S)N/N=C2\C[C@H]3[C@@H](CC[C@H]4C[C@@H](O)CC[C@@]43C)[C@@H]3C[C@@H]4O[C@]5(CC[C@@H](C)CO5)[C@@H](C)[C@@H]4[C@@]23C)cc1`, the IC50 in the experiment with MCF7 was 3.7 µM; with MDA-MB-468, 4 µM; with MDA-MB-231 it was 3.1 µM; in the experiment on T47D, 6.1 µM; in the experiment on BT-474, 4.5 µM; in the experiment with SK-BR-3 it was 3.8 µM.
Take `C[C@@H]1CC[C@@]2(OC1)O[C@H]1C[C@H]3[C@@H]4CC[C@H]5C[C@@H](O)CC[C@]5(C)[C@H]4C/C(=N\NC(=S)Nc4c(Cl)cccc4Cl)[C@]3(C)[C@H]1[C@@H]2C`: the IC50 worked out at 6.4 µM in the experiment on MCF7; 7.3 µM in the experiment on MDA-MB-468; 6 µM with MDA-MB-231; 10.4 µM with T47D; 6.9 µM in the experiment with BT-474; 9 µM in the experiment with SK-BR-3.
With `C[C@@H]1CC[C@@]2(OC1)O[C@H]1C[C@H]3[C@@H]4CC[C@H]5C[C@@H](O)CC[C@]5(C)[C@H]4C/C(=N\NC(=S)Nc4ccccc4)[C@]3(C)[C@H]1[C@@H]2C`, the IC50 in the experiment on MCF7 is 8 µM; in the experiment with MDA-MB-468 it was 8.4 µM; in the experiment on MDA-MB-231, 7.8 µM; with T47D, 10.3 µM; in the experiment with BT-474, 9.3 µM; in the experiment on SK-BR-3, 9.1 µM.
With `C[C@@H]1CC[C@@]2(OC1)O[C@H]1C[C@H]3[C@@H]4CC[C@H]5C[C@@H](O)CC[C@]5(C)[C@H]4C/C(=N\NC(=O)Nc4ccc(Cl)cc4)[C@]3(C)[C@H]1[C@@H]2C`, the half-inhibitory concentration (IC50) in the experiment on MCF7 was determined as 9.1 µM; with MDA-MB-468, 11.3 µM; with MDA-MB-231 it was 8.5 µM; in the experiment on T47D it was 12 µM; in the experiment with BT-474, 9.8 µM; with SK-BR-3 it was 9 µM.
For `C[C@@H]1CC[C@@]2(OC1)O[C@H]1C[C@H]3[C@@H]4CC[C@H]5C[C@@H](O)CC[C@]5(C)[C@H]4C/C(=N\NC(=S)Nc4ccc(Cl)cc4Cl)[C@]3(C)[C@H]1[C@@H]2C`, the IC50 in the experiment on MCF7 was determined as 7.9 µM; in the experiment on MDA-MB-468, 8 µM; in the experiment on MDA-MB-231, 7.5 µM; in the experiment on T47D, 9.5 µM; in the experiment with BT-474, 9 µM; with SK-BR-3 it was 8.8 µM.

The values above are taken from ChEMBL document CHEMBL4177624, “Rationally designed hecogenin thiosemicarbazone analogs as novel MEK inhibitors for the control of breast malignancies” (Bioorg Med Chem, 2017).
